How the values were obtained:
[1] = Plasma protein binding by equilibrium dialysis; assay type: in vitro ADME; conditions: human
healthy volunteers = assay: Phase 1 safety and tolerability; assay type: in vivo, human; conditions: for Diarrhea, participants with adverse event / Headache, participants with adverse event: part B MAD
[2] = system: lymphocyte subpopulations (T/B/NK/monocyte counts); assay: Flow cytometry analysis of immune cell subsets in whole blood, part B; assay type: in vivo, human
Method in brief: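 Healthy volunteers got oral liquid test compound (7.5, 15, 30, 60 or 90 mg) or matching placebo once daily for 10 days, fasted. Whole blood was drawn predose on days 1, 4 and 10. Flow cytometry counted T, B, NK and monocytes with CD3, CD4, CD8, CD14, CD19 and CD16/56 antibodies. Naïve (CD19+ CD27-) and memory (CD19+ CD27+) B cells were also counted. Error bars are SD.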

[3] = system: experimental autoimmune encephalomyelitis; assay: Experimental autoimmune encephalomyelitis; assay type: in vivo; conditions: EAE mouse model; unpublished data
[4] = Urine pharmacokinetics, 60 mg cohort part A; assay type: in vivo, human
[5] = Plasma pharmacokinetics, part B; conditions: human, in vivo, n = 8
[6] = Plasma pharmacokinetics, part A; assay type: in vivo, human; conditions: for half-life / Tmax / AUC(0-inf) / AUC(0-t) / Cmax: human, in vivo
[7] = 7.5 mg q.d. 10 days, 8 participants
[8] = 15 mg q.d. 10 days, 8 participants
[9] = 30 mg q.d. 10 days, 8 participants
[10] = 60 mg q.d. 10 days, 8 participants
[11] = 90 mg q.d. 10 days, 8 participants
[12] = all tolebrutinib doses, 40 participants

fraction unbound [1]: ~0.065
CL renal ([4]; human, urine, po, 60 mg): ~5 mL/min
total mean amount recovered unchanged in urine ([4]; single oral 60 mg, fasted, after 12 h): 4.2 µg
AUC ([5]; 7.5 mg, AUC0‐24, MAD 7.5 mg q.d., Day 1, mean): 2.12 ng·h/mL
AUC ([5]; 7.5 mg, AUC0‐24, MAD 7.5 mg q.d., Day 10, mean): 3.07 ng·h/mL
Cmax ([5]; 7.5 mg, MAD 7.5 mg q.d., Day 1, mean): 1.17 ng/mL
Cmax ([5]; 7.5 mg, MAD 7.5 mg q.d., Day 10, mean): 1.32 ng/mL
Tmax ([5]; 7.5 mg, MAD 7.5 mg q.d., Day 1, median (min – max)): 1 h
Tmax ([5]; 7.5 mg, MAD 7.5 mg q.d., Day 10, median (min – max)): 1 h
half-life ([5]; 7.5 mg, t 1/2, MAD 7.5 mg q.d., Day 1, mean): 1.45 h
half-life ([5]; 7.5 mg, t 1/2, MAD 7.5 mg q.d., Day 10, mean): 1.57 h
AUC ([5]; 15 mg, AUC0‐24, MAD 15 mg q.d., Day 1, mean): 3.82 ng·h/mL
AUC ([5]; 15 mg, AUC0‐24, MAD 15 mg q.d., Day 10, mean): 5.85 ng·h/mL
Cmax ([5]; 15 mg, MAD 15 mg q.d., Day 1, mean): 1.96 ng/mL
Cmax ([5]; 15 mg, MAD 15 mg q.d., Day 10, mean): 2.51 ng/mL
Tmax ([5]; 15 mg, MAD 15 mg q.d., Day 1, median (min – max)): 1 h
Tmax ([5]; 15 mg, MAD 15 mg q.d., Day 10, median (min – max)): 1 h
half-life ([5]; 15 mg, t 1/2, MAD 15 mg q.d., Day 1, mean): 1.4 h
half-life ([5]; 15 mg, t 1/2, MAD 15 mg q.d., Day 10, mean): 1.68 h
AUC ([5]; 30 mg, AUC0‐24, MAD 30 mg q.d., Day 1, mean): 9.67 ng·h/mL
AUC ([5]; 30 mg, AUC0‐24, MAD 30 mg q.d., Day 10, mean): 14.9 ng·h/mL
Cmax ([5]; 30 mg, MAD 30 mg q.d., Day 1, mean): 6.25 ng/mL
Cmax ([5]; 30 mg, MAD 30 mg q.d., Day 10, mean): 7.46 ng/mL
Tmax ([5]; 30 mg, MAD 30 mg q.d., Day 1, median (min – max)): 0.75 h
Tmax ([5]; 30 mg, MAD 30 mg q.d., Day 10, median (min – max)): 1 h
half-life ([5]; 30 mg, t 1/2, MAD 30 mg q.d., Day 1, mean): 1.6 h
half-life ([5]; 30 mg, t 1/2, MAD 30 mg q.d., Day 10, mean): 2.02 h
AUC ([5]; 60 mg, AUC0‐24, MAD 60 mg q.d., Day 1, mean): 24.3 ng·h/mL
AUC ([5]; 60 mg, AUC0‐24, MAD 60 mg q.d., Day 10, mean): 18.2 ng·h/mL
Cmax ([5]; 60 mg, MAD 60 mg q.d., Day 1, mean): 8.47 ng/mL
Cmax ([5]; 60 mg, MAD 60 mg q.d., Day 10, mean): 6.69 ng/mL
Tmax ([5]; 60 mg, MAD 60 mg q.d., Day 1, median (min – max)): 1.25 h
Tmax ([5]; 60 mg, MAD 60 mg q.d., Day 10, median (min – max)): 1.5 h
half-life ([5]; 60 mg, t 1/2, MAD 60 mg q.d., Day 1, mean): 1.98 h
half-life ([5]; 60 mg, t 1/2, MAD 60 mg q.d., Day 10, mean): 2.37 h
AUC ([5]; 90 mg, AUC0‐24, MAD 90 mg q.d., Day 1, mean): 35.5 ng·h/mL
AUC ([5]; 90 mg, AUC0‐24, MAD 90 mg q.d., Day 10, mean): 56.6 ng·h/mL
Cmax ([5]; 90 mg, MAD 90 mg q.d., Day 1, mean): 19.3 ng/mL
Cmax ([5]; 90 mg, MAD 90 mg q.d., Day 10, mean): 21.7 ng/mL
Tmax ([5]; 90 mg, MAD 90 mg q.d., Day 1, median (min – max)): 1 h
Tmax ([5]; 90 mg, MAD 90 mg q.d., Day 10, median (min – max)): 1.5 h
half-life ([5]; 90 mg, t 1/2, MAD 90 mg q.d., Day 1, mean): 2.1 h
half-life ([5]; 90 mg, t 1/2, MAD 90 mg q.d., Day 10, mean): 2.83 h
half‐life (mean) ([6]; after oral administration, fasting, across doses): 1.5 to 2 h
Dose proportionality of exposure ([6]; dose levels between 15 and 60 mg): approximately dose proportional
half-life ([6]; half‐life, plasma, as summarised in CSF section): 1.5 to 2 h
Tmax ([6]; po): ~1 h
AUC(0-inf) ([6]; po, 5 mg): 1.39 ng·h/mL
AUC(0-t) ([6]; po, 5 mg): 0.57 ng·h/mL
Cmax ([6]; po, 5 mg): 0.369 ng/mL
Tmax ([6]; po, 5 mg): 1 h
half-life ([6]; po, 5 mg, t 1/2, SAD, single oral 5 mg, fasting, mean, n = 6): 1.92 h
AUC(0-inf) ([6]; po, 15 mg): 4.06 ng·h/mL
AUC(0-t) ([6]; po, 15 mg): 3.67 ng·h/mL
Cmax ([6]; po, 15 mg): 1.97 ng/mL
Tmax ([6]; po, 15 mg): 1 h
half-life ([6]; po, 15 mg, t 1/2, SAD, single oral 15 mg, fasting, mean, n = 6): 1.39 h
AUC(0-inf) ([6]; po, 30 mg): 6.46 ng·h/mL
AUC(0-t) ([6]; po, 30 mg): 6.04 ng·h/mL
Cmax ([6]; po, 30 mg): 3.12 ng/mL
Tmax ([6]; po, 30 mg): 1 h
half-life ([6]; po, 30 mg, t 1/2, SAD, single oral 30 mg, fasting, mean, n = 6): 1.47 h
AUC(0-inf) ([6]; po, 60 mg): 15.9 ng·h/mL
AUC(0-t) ([6]; po, 60 mg): 15.6 ng·h/mL
Cmax ([6]; po, 60 mg): 6.89 ng/mL
Tmax ([6]; po, 60 mg): 1.5 h
half-life ([6]; po, 60 mg, t 1/2, SAD, single oral 60 mg, fasting, mean, n = 6): 1.67 h
AUC(0-inf) ([6]; po, 120 mg): 62.6 ng·h/mL
AUC(0-t) ([6]; po, 120 mg): 61.6 ng·h/mL
Cmax ([6]; po, 120 mg): 32.3 ng/mL
Tmax ([6]; po, 120 mg): 1 h
half-life ([6]; po, 120 mg, t 1/2, SAD, single oral 120 mg, fasting, mean, n = 6): 2.18 h
Dose proportionality of Cmax and AUC (power model) ([6]; single doses 5 to 120 mg): more than dose proportional
SMILES: C=CC(=O)N1CCC[C@@H](n2c(=O)n(-c3ccc(Oc4ccccc4)cc3)c3c(N)nccc32)C1 [tolebrutinib]
Serious treatment-emergent adverse events (healthy volunteers; part A (SAD)): no serious treatment‐emergent adverse events
Tolerability (healthy volunteers; part A (SAD), single doses 5-120 mg): well‐tolerated
Severity of treatment-related TEAEs (healthy volunteers; part B (MAD), all combined dose groups): mild
Diarrhea, participants with adverse event (healthy volunteers; [7]): 1
Headache, participants with adverse event (healthy volunteers; [7]): 2
Diarrhea, participants with adverse event (healthy volunteers; [8]): 1
Headache, participants with adverse event (healthy volunteers; [8]): 1
Diarrhea, participants with adverse event (healthy volunteers; [9]): 2
Headache, participants with adverse event (healthy volunteers; [9]): 1
Diarrhea, participants with adverse event (healthy volunteers; [10]): 0
Headache, participants with adverse event (healthy volunteers; [10]): 0
Diarrhea, participants with adverse event (healthy volunteers; [11]): 5
Headache, participants with adverse event (healthy volunteers; [11]): 0
Diarrhea, participants with adverse event (healthy volunteers; [12]): 9
Headache, participants with adverse event (healthy volunteers; [12]): 4
circulating total B cell levels (both naïve and memory B cells) ([2]; day 4 and day 10, all part B cohorts): Elevated
B cell depletion ([2]; part B MAD): did not result in B cell depletion
other immune cell populations: T cells (total CD3, CD4, CD8), monocytes, NK ([2]; part B MAD): No changes
Protection from disease induction [3]: dose‐dependent protection

Reference: PMC8841436 (Clinical and Translational Science, 2021)
